# Assay outcomes: PubChem BioAssay, SRMLSC
# Ecoli WT expand = growth inhibitors of E. coli BW25113 wild type; 0.15% of 98,000 active; OD600 absorbance; growth inhibition, % at 100 µM;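 active = growth inhibition above about 50% at one test dose, limit read from the data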;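 also: growth measured after 20 h incubation at 37 °C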
# PostGolgi ctrl = inhibits growth of the yeast control strain; efflux-deficient yeast background strain, growth absorbance A615, 16 h; inhibition, % at 10 µM; 5% of 98,000 active; AID 738
# PostGolgi yeast = growth inhibition of a yeast mutant, post-Golgi transport screen. 0.9% of 98,000 active. inhibition, % at 10 µM. AID 739. post-Golgi transport phenotypic cell assay;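 also: yeast cells grown in 1536-well plates; yeast grown about 18 h at 30C before absorbance read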
# tolC growth inh = E. coli tolC mutant growth inhibition; E. coli BW25113 tolC mutant growth, OD615; 2.2% of 65,000 active; growth inhibition, % at 10 µM (by protocol);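 active = growth inhibition at or above a cutoff equal to the mean over every tested compound plus 3 SD, cut at about 60% in these data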;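 also: growth measured after 20 h incubation at 37 °C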
#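 Test system: tolC-deleted E. coli BW25113; medium: LB with kanamycin 50 µg/mL; compound: single-point testing at 10 µM; incubation: 20 h compound exposure of bacteria at 37 °C; signal: OD at 615 nm; evaluation: growth inhibition in percent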
# An asterisk follows results filed as active; . = not tested or not shown. Most compounds without a hit are left out; they make up all but 6.3% or so of the library. Rule as the data show it, unless noted: active = inhibition above about 30%; inactive = the rest.
SMILES,Ecoli WT expand,PostGolgi ctrl,PostGolgi yeast,tolC growth inh
CSc1nc2ccc(S(=O)(=O)NC3CCCCC3)cc2s1,-2,71*,0,16
O=C(CN1CCC(n2nnc3cc(F)ccc32)CC1)Nc1ccccc1N1CCOCC1,2,11,10,31
COc1ccc(CCNC(=O)CNS(=O)(=O)c2cccs2)cc1OC,-2,11,-6,.
N#Cc1nc(COc2ccccc2)oc1NCCN1CCOCC1,9,11,1,-13
COc1ccc2c(c1)c(C(O)CN1CCC(Cc3ccccc3)CC1)c(C)n2C (stereo unspecified),12,7,-3,.
COc1ccccc1NC(=O)N1CCCC1C(=O)NC12CC3CC(CC(C3)C1)C2 (stereo unspecified),-2,8,-4,0
Cc1nc2sc3c(c2c2nc(-c4ccco4)nn12)CC(C)(C)OC3,.,.,.,-12
CC1CCCCN1Cc1nc2c(c(=O)n(C)c(=O)n2C)n1Cc1cccc2ccccc12 (stereo unspecified),.,.,.,8
COc1cc2c(cc1OC)-c1nnc(-c3cccs3)n1C1(CCCC1)C2,-4,17,-6,.
CCC(C)C(NC(C)=O)C(=O)NC(=O)NC(c1ccccc1)c1ccccc1 (stereo unspecified),2,4,2,.
Cc1ccc(-c2ccc(=O)n(CC(=O)N3CCN(c4cc(Cl)ccc4C)CC3)n2)cc1,-3,47*,17,.
CC1CC(C)CN(C(=O)CSc2nnc(-c3ccc(Cl)s3)o2)C1 (stereo unspecified),-2,3,7,71*
COc1ccc(N(C2CSC2)S(=O)(=O)c2ccccc2)cc1,-7,0,9,64*
Cc1onc(-c2c(F)cccc2Cl)c1C(=O)Nc1ccc(S(=O)(=O)Nc2ncccn2)cc1,7,-1,1,-5
O=C(CSc1c[nH]c2ccccc12)N1CCOCC1,1,9,0,-12
O=C(CCSc1nc(-c2ccco2)cc(C(F)(F)F)n1)N1CCN(c2ccccn2)CC1,-27,30*,5,60
COc1ccccc1N1CCN(C(=O)CN(Cc2ccccc2)S(C)(=O)=O)CC1,3,11,35*,17
O=C(COc1cccc(OC(F)F)c1)Nc1ccc(SC(F)F)cc1,5,31*,-12,70*
Fc1ccc(-c2cc3nc(-c4ccccc4)cc(N4CCN(CCN5CCOCC5)CC4)n3n2)cc1,9,19,5,29
CCOC(=O)C1CCN(C(C(=O)NC2CCCC2)c2ccc(C)cc2)CC1 (stereo unspecified),9,-7,6,.
COc1ccc(Nc2nc(N)nc(CSc3n[nH]c(-c4ccccc4)n3)n2)cc1,4,30*,-2,13
COc1ccc2nc(NC(=O)C3COc4ccccc4O3)sc2c1 (stereo unspecified),-9,36*,4,93*
CS(=O)(=O)N(CC(=O)N1CCN(c2cccc(Cl)c2)CC1)c1cccc(F)c1,-6,2,-3,14
O/N=C/c1cc(Cl)ccc1OCc1cccc2ccccc12,-7,61*,24,.
Oc1ccc(Cl)cc1-c1cc(-c2ccccc2)n[nH]1,1,65*,8,100*
SMILES,Ecoli WT expand,PostGolgi ctrl,PostGolgi yeast,tolC growth inh
COc1ccc2c(c1)CCc1c(C(=O)N3CC4(C)CC3CC(C)(C)C4)noc1-2 (stereo unspecified),-16,38*,-7,59
CCOC(=O)c1c(N)sc(C(O)(C(F)(F)F)C(F)(F)F)c1-c1ccccc1,7,32*,3,.
O=c1cc(N2CCCCC2)c(-c2ccccc2)nn1Cc1cccc(Cl)c1,-11,31*,-4,.
CC(C)CC(c1nnnn1C(C)C)N1CCN(c2ccccc2)CC1 (stereo unspecified),-2,61*,-7,.
CCOC(=O)Cc1csc(N/N=C\c2cccc(Br)c2)n1,-7,3,17,.
O=C(CCCNS(=O)(=O)c1ccc(Br)cc1)N1CC[C@@]2(O)CCCC[C@H]2C1,4,8,-3,-2
Cc1nnc(NC(=O)C2CCCN(S(=O)(=O)Cc3ccccc3)C2)s1 (stereo unspecified),1,-4,4,-18
O=C(Nc1ccc(Br)cc1Cl)c1cnccn1,2,8,-2,0
O=c1c2ccccc2nc2n1CCS2,3,6,4,4
CN(C)c1cccc(C(=O)Nc2cccc(F)c2)c1,5,9,-8,38
O=C(CSc1ncccn1)n1c2c(c3ccccc31)CCCC2,-35,51*,-1,.
COc1cc(-n2nnnc2SCC(=O)N2CCN(c3ccc(F)cc3)CC2)c(OC)cc1Cl,-5,38*,4,11
CCOC(=O)N1CCC(Nc2nc3ccccc3nc2NS(=O)(=O)c2ccc(Cl)cc2)CC1,0,12,3,80*
CCOC(=O)c1cnn(-c2ccccc2)c1-n1cccc1C(=O)C(=O)Nc1ccccc1,-32,31*,2,.
Cn1nc(-c2ccccc2)c(C(=O)Nc2ccc(Cl)cc2)c1Cl,-3,39*,10,.
Cc1sc2nc(SCc3ccccc3)n(Cc3ccco3)c(=O)c2c1C,-24,7,1,.
COc1ccccc1C(=O)Oc1ccc(C(C)(C)C)cc1,7,13,-8,.
Cc1ccc(C(=O)c2cn[nH]c2-c2cc(Cl)ccc2O)cc1,16,38*,0,13
Cc1cc(Cl)c(S(=O)(=O)N2CCCCCC2)cc1OCC(N)=O,11,17,-4,12
O=c1cc(-c2ccccc2)nc(N2CCN(Cc3ccccc3)CC2)[nH]1,10,39*,13,20
Cc1cccn2c(=O)c3cc(C(=O)N4CCc5ccccc54)n(C)c3nc12,.,.,.,-2
COCCN(Cc1cc2cc(C)cc(C)c2nc1Cl)C(=O)Nc1ccccc1,-12,35*,-2,.
COc1cc(CSc2nnnn2-c2ccc(C)cc2)cc(OC)c1OC,-10,3,-7,42
Cc1nc(SCC(=O)NCc2ccco2)[nH]c(=O)c1C,5,21,3,.
Clc1cc(Br)ccc1OCCOCCN1CCOCC1,6,14,53*,8
SMILES,Ecoli WT expand,PostGolgi ctrl,PostGolgi yeast,tolC growth inh
O=C(c1nn(Cc2ccccc2)c(=O)c2ccccc12)N1CCN(C/C=C/c2ccccc2)CC1,-1,6,-1,.
COn1c(SCC(=O)N(C)C)nc2ccccc2c1=O,-1,-5,14,-7
CC1(C)CC(=O)C2=C(C1)OC(N)=C(C#N)C2c1ccc(OC(=O)N2CCOCC2)cc1 (stereo unspecified),-18,6,-5,5
CC1(C)CC(C#N)(N2CCOCC2)CCO1 (stereo unspecified),-1,-12,11,-7
O=C(CCSc1ccc(Cl)cc1)NC12CC3CC(CC(C3)C1)C2,-16,43*,9,.
COc1ccc(-n2nc([N+](=O)[O-])c(=NCCc3ccc(Cl)cc3)n2O)cc1,-3,40*,3,.
COc1ccc(-c2cc(-c3c(O)c(OC)c4occc4c3OC)[nH]n2)cc1,11,56*,16,.
Cn1c(NC(=O)c2cccs2)c(-c2cccs2)c(=O)c2ccccc21,-10,32*,4,-19
O=C(N/C=N/OCc1cccc(C(F)(F)F)c1)N1OC[C@@H]2COc3ccc4ccccc4c3[C@@H]21,-4,7,1,.
CCC(C)Nc1nc(-c2cccc(OC)c2O)nc2ccccc12 (stereo unspecified),-9,72*,25,12
CN(c1cccc(NC(=O)CN2C(=O)c3ccccc3S2(=O)=O)c1)S(C)(=O)=O,2,33*,6,-4
O=C(NC(=S)Nc1cccc(Cl)c1N1CCCCC1)c1ccco1,-5,37*,22,.
CCn1c(C2CC(=O)N(c3cc(C)cc(C)c3)C2)nc2ccccc21 (stereo unspecified),-5,4,-3,10
